How the values were obtained:
[1] = Cytotoxicity against human multidrug-resistant KB-C2 cells after 48 hrs by MTT assay; assay type: functional, cell-based; details: KB-C2, 48 h
Method in brief: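 Seeded 5 × 10³ cells/well, preincubated 24 h, then compounds at 2, 10, 50, 100 µg/mL in medium (0.5% DMSO final) for 48 h. MTT 0.5 mg/mL for 4 h, formazan dissolved in DMSO, OD 540 nm; IC50 relative to vehicle controls.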

[2] = system: KB-C2; assay: Inhibition of P-gp-mediated multidrug-resistance in human KB-C2 cells assessed as increase in colchicine-induced cytotoxicity at 1 ug/ml after 48 hrs by MTT assay; assay type: cell-based
[3] = system: KB; assay: Cytotoxicity against human KB cells after 48 hrs by MTT assay; assay type: functional, cell-based
[4] = system: KB-C2; assay: Inhibition of P-gp-mediated multidrug-resistance in human KB-C2 cells assessed as increase in colchicine-induced cytotoxicity at 5 ug/ml after 48 hrs by MTT assay; assay type: cell-based

## CCNC(=O)CC(=O)O[C@@H]1CC[C@]2(C)[C@H]3C[C@@H](OC(C)=O)[C@@H]4[C@@H]([C@]5(C)CC[C@H](C(C)(C)O)O5)CC[C@@]4(C)[C@]3(C)CC[C@H]2C1(C)C
[1]
  IC50: 43.9 µM
[2]
  fold change (FC): 2.6
[3]
  IC50: 39.7 µM
[4]
  fold change (FC): 53.9

## COC(=O)CC(=O)O[C@@H]1CC[C@]2(C)[C@H]3CC[C@@H]4[C@@H]([C@]5(C)CC[C@H](C(C)(C)O)O5)CC[C@@]4(C)[C@]3(C)CC[C@H]2C1(C)C
[1]
  IC50: 56.6 µM
[2]
  fold change (FC): 1.1
[3]
  IC50: 45.4 µM
[4]
  fold change (FC): 14.8

## COC(=O)CC(=O)O[C@@H]1CC[C@]2(C)[C@H]3C[C@@H](OC(C)=O)[C@@H]4[C@@H]([C@]5(C)CC[C@H](C(C)(C)O)O5)CC[C@@]4(C)[C@]3(C)CC[C@H]2C1(C)C [METHYL PAPYRIFERATE]
[1]
  IC50: 32.1 µM
[2]
  fold change (FC): 1.5
[3]
  IC50: 26.7 µM
[4]
  fold change (FC): 51.6

## CCCCOC(=O)CC(=O)O[C@@H]1CC[C@]2(C)[C@H]3CC[C@@H]4[C@@H]([C@]5(C)CC[C@H](C(C)(C)O)O5)CC[C@@]4(C)[C@]3(C)CC[C@H]2C1(C)C
[1]
  IC50: > 100 µM
[3]
  IC50: > 100 µM

## CNC(=O)CC(=O)O[C@@H]1CC[C@]2(C)[C@H]3C[C@@H](OC(C)=O)[C@@H]4[C@@H]([C@]5(C)CC[C@H](C(C)(C)O)O5)CC[C@@]4(C)[C@]3(C)CC[C@H]2C1(C)C
[1]
  IC50: 43.1 µM
[2]
  fold change (FC): 4.7
[3]
  IC50: 40.9 µM
[4]
  fold change (FC): 74.4

## CC(=O)O[C@@H]1C[C@@H]2[C@@]3(C)CC[C@@H](OC(=O)CC(N)=O)C(C)(C)[C@@H]3CC[C@@]2(C)[C@]2(C)CC[C@H]([C@]3(C)CC[C@H](C(C)(C)O)O3)[C@@H]12
[1]
  IC50: 43.7 µM
[2]
  fold change (FC): 2.1
[3]
  IC50: 39.3 µM
[4]
  fold change (FC): 49.3

## CCCCCCOC(=O)CC(=O)O[C@@H]1CC[C@]2(C)[C@H]3CC[C@@H]4[C@@H]([C@]5(C)CC[C@H](C(C)(C)O)O5)CC[C@@]4(C)[C@]3(C)CC[C@H]2C1(C)C
[1]
  IC50: > 100 µM
[3]
  IC50: > 100 µM

## CC(=O)O[C@@H]1C[C@@H]2[C@@]3(C)CC[C@@H](OC(=O)CC(=O)NCc4ccccc4)C(C)(C)[C@@H]3CC[C@@]2(C)[C@]2(C)CC[C@H]([C@]3(C)CC[C@H](C(C)(C)O)O3)[C@@H]12
[1]
  IC50: 33.2 µM
[3]
  IC50: 31.9 µM

## CC(=O)O[C@@H]1C[C@@H]2[C@@]3(C)CC[C@@H](OC(=O)CC(=O)NCc4ccccc4)C(C)(C)[C@@H]3CC[C@@]2(C)[C@]2(C)CC[C@H]([C@]3(C)CC[C@H](C(C)(C)OC(=O)C(=O)NCc4ccccc4)O3)[C@@H]12
[1]
  IC50: > 100 µM
[3]
  IC50: > 100 µM

## CC(=O)O[C@@H]1C[C@@H]2[C@@]3(C)CC[C@@H](OC(=O)CC(=O)N4CCOCC4)C(C)(C)[C@@H]3CC[C@@]2(C)[C@]2(C)CC[C@H]([C@]3(C)CC[C@H](C(C)(C)O)O3)[C@@H]12
[1]
  IC50: 27.5 µM
[2]
  fold change (FC): 17.4
[3]
  IC50: 30.8 µM
[4]
  fold change (FC): 185

## CC(=O)O[C@@H]1C[C@@H]2[C@@]3(C)CC[C@@H](OC(=O)CC(=O)N(C)C)C(C)(C)[C@@H]3CC[C@@]2(C)[C@]2(C)CC[C@H]([C@]3(C)CC[C@H](C(C)(C)O)O3)[C@@H]12
[1]
  IC50: 28 µM
[2]
  fold change (FC): 2.4
[3]
  IC50: 25.2 µM
[4]
  fold change (FC): 87.5

## CC(=O)O[C@@H]1C[C@@H]2[C@@]3(C)CC[C@@H](OC(=O)CC(=O)OC(C)C)C(C)(C)[C@@H]3CC[C@@]2(C)[C@]2(C)CC[C@H]([C@]3(C)CC[C@H](C(C)(C)O)O3)[C@@H]12
[1]
  IC50: > 100 µM
[3]
  IC50: 74.6 µM

## CC(=O)O[C@@H]1C[C@@H]2[C@@]3(C)CC[C@@H](OC(=O)CC(=O)NC(C)(C)C)C(C)(C)[C@@H]3CC[C@@]2(C)[C@]2(C)CC[C@H]([C@]3(C)CC[C@H](C(C)(C)O)O3)[C@@H]12
[1]
  IC50: 47.9 µM
[2]
  fold change (FC): 1.1
[3]
  IC50: 40.5 µM
[4]
  fold change (FC): 9.8

## CCCCCCOC(=O)CC(=O)O[C@@H]1CC[C@]2(C)[C@H]3C[C@@H](OC(C)=O)[C@@H]4[C@@H]([C@]5(C)CC[C@H](C(C)(C)O)O5)CC[C@@]4(C)[C@]3(C)CC[C@H]2C1(C)C
[1]
  IC50: > 100 µM
[3]
  IC50: 70.7 µM

## CC(C)COC(=O)CC(=O)O[C@@H]1CC[C@]2(C)[C@H]3CC[C@@H]4[C@@H]([C@]5(C)CC[C@H](C(C)(C)O)O5)CC[C@@]4(C)[C@]3(C)CC[C@H]2C1(C)C
[1]
  IC50: > 100 µM
[3]
  IC50: 97 µM

## CCCCCCCOC(=O)CC(=O)O[C@@H]1CC[C@]2(C)[C@H]3C[C@@H](OC(C)=O)[C@@H]4[C@@H]([C@]5(C)CC[C@H](C(C)(C)O)O5)CC[C@@]4(C)[C@]3(C)CC[C@H]2C1(C)C
[1]
  IC50: > 100 µM
[3]
  IC50: > 100 µM

## CCCCCNC(=O)CC(=O)O[C@@H]1CC[C@]2(C)[C@H]3C[C@@H](OC(C)=O)[C@@H]4[C@@H]([C@]5(C)CC[C@H](C(C)(C)O)O5)CC[C@@]4(C)[C@]3(C)CC[C@H]2C1(C)C
[1]
  IC50: 38.3 µM
[3]
  IC50: 38.3 µM

## CCCCCOC(=O)CC(=O)O[C@@H]1CC[C@]2(C)[C@H]3CC[C@@H]4[C@@H]([C@]5(C)CC[C@H](C(C)(C)O)O5)CC[C@@]4(C)[C@]3(C)CC[C@H]2C1(C)C
[1]
  IC50: > 100 µM
[3]
  IC50: > 100 µM

## CCCNC(=O)CC(=O)O[C@@H]1CC[C@]2(C)[C@H]3C[C@@H](OC(C)=O)[C@@H]4[C@@H]([C@]5(C)CC[C@H](C(C)(C)OC(=O)C(=O)NCCC)O5)CC[C@@]4(C)[C@]3(C)CC[C@H]2C1(C)C
[1]
  IC50: 26.6 µM
[2]
  fold change (FC): 1.2
[3]
  IC50: 24.8 µM
[4]
  fold change (FC): 68.8

## CCCCCCCCOC(=O)CC(=O)O[C@@H]1CC[C@]2(C)[C@H]3C[C@@H](OC(C)=O)[C@@H]4[C@@H]([C@]5(C)CC[C@H](C(C)(C)O)O5)CC[C@@]4(C)[C@]3(C)CC[C@H]2C1(C)C
[1]
  IC50: > 100 µM
[3]
  IC50: > 100 µM

## CC(=O)O[C@@H]1C[C@@H]2[C@@]3(C)CC[C@@H](OC(=O)CC(=O)Nc4ccccc4)C(C)(C)[C@@H]3CC[C@@]2(C)[C@]2(C)CC[C@H]([C@]3(C)CC[C@H](C(C)(C)OC(=O)C(=O)Nc4ccccc4)O3)[C@@H]12
[1]
  IC50: > 100 µM
[3]
  IC50: > 100 µM

## CCCCNC(=O)CC(=O)O[C@@H]1CC[C@]2(C)[C@H]3C[C@@H](OC(C)=O)[C@@H]4[C@@H]([C@]5(C)CC[C@H](C(C)(C)O)O5)CC[C@@]4(C)[C@]3(C)CC[C@H]2C1(C)C
[1]
  IC50: 24.4 µM
[3]
  IC50: 24.9 µM

## CCOC(=O)CC(=O)O[C@@H]1CC[C@]2(C)[C@H]3C[C@@H](OC(C)=O)[C@@H]4[C@@H]([C@]5(C)CC[C@H](C(C)(C)O)O5)CC[C@@]4(C)[C@]3(C)CC[C@H]2C1(C)C
[1]
  IC50: 64.3 µM
[3]
  IC50: 39.1 µM

## CCCCCNC(=O)CC(=O)O[C@@H]1CC[C@]2(C)[C@H]3C[C@@H](OC(C)=O)[C@@H]4[C@@H]([C@]5(C)CC[C@H](C(C)(C)OC(=O)C(=O)NCCCCC)O5)CC[C@@]4(C)[C@]3(C)CC[C@H]2C1(C)C
[1]
  IC50: > 100 µM
[3]
  IC50: > 100 µM

## CCCCCCCCOC(=O)CC(=O)O[C@@H]1CC[C@]2(C)[C@H]3CC[C@@H]4[C@@H]([C@]5(C)CC[C@H](C(C)(C)O)O5)CC[C@@]4(C)[C@]3(C)CC[C@H]2C1(C)C
[1]
  IC50: > 100 µM
[3]
  IC50: > 100 µM

## COc1ccc(OC)c(NC(=O)CC(=O)O[C@@H]2CC[C@]3(C)[C@H]4C[C@@H](OC(C)=O)[C@@H]5[C@@H]([C@]6(C)CC[C@H](C(C)(C)OC(=O)C(=O)Nc7cc(OC)ccc7OC)O6)CC[C@@]5(C)[C@]4(C)CC[C@H]3C2(C)C)c1
[1]
  IC50: > 100 µM
[3]
  IC50: > 100 µM

## C=CCOC(=O)CC(=O)O[C@@H]1CC[C@]2(C)[C@H]3C[C@@H](OC(C)=O)[C@@H]4[C@@H]([C@]5(C)CC[C@H](C(C)(C)O)O5)CC[C@@]4(C)[C@]3(C)CC[C@H]2C1(C)C
[1]
  IC50: 48.3 µM
[3]
  IC50: 34.8 µM

## CC(=O)O[C@@H]1C[C@@H]2[C@@]3(C)CC[C@@H](OC(=O)CC(=O)OCc4ccccc4)C(C)(C)[C@@H]3CC[C@@]2(C)[C@]2(C)CC[C@H]([C@]3(C)CC[C@H](C(C)(C)O)O3)[C@@H]12
[1]
  IC50: > 100 µM
[3]
  IC50: 43.7 µM

## CCCOC(=O)CC(=O)O[C@@H]1CC[C@]2(C)[C@H]3CC[C@@H]4[C@@H]([C@]5(C)CC[C@H](C(C)(C)O)O5)CC[C@@]4(C)[C@]3(C)CC[C@H]2C1(C)C
[1]
  IC50: > 100 µM
[3]
  IC50: 60.3 µM

## CCCCOC(=O)CC(=O)O[C@@H]1CC[C@]2(C)[C@H]3C[C@@H](OC(C)=O)[C@@H]4[C@@H]([C@]5(C)CC[C@H](C(C)(C)O)O5)CC[C@@]4(C)[C@]3(C)CC[C@H]2C1(C)C
[1]
  IC50: > 100 µM
[3]
  IC50: 40.8 µM
